From ChEMBL document CHEMBL1155761, “Isolation and structure of five new cancer cell growth inhibitory bufadienolides from the Chinese traditional drug Ch'an Su” (J Nat Prod, 2001)
In brackets after ≈: the same amount, converted by molar mass.

Assays:
Assay type in all cases: functional, cell-based
[1] = test system: MH60; test: Cytotoxicity against mouse MH60 cells after 72 hrs by MTT assay; details: MH60, 72 h
Method in brief: (§1)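 Cells seeded per well in 0.2 mL culture medium: 2 × 10^4 cells for KB and HL-60, 5 × 10^3 cells for MH-60. Treated in triplicate with graded concentrations of test samples (5 µL added per well), then incubated 72 h at 37 °C in 5% CO2.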

[2] = test system: KB; test: Cytotoxicity against human KB cells after 72 hrs by MTT assay; method in brief: as §1
[3] = test system: HL-60; test: Cytotoxicity against human HL60 cells after 72 hrs by MTT assay; details: HL-60, 72 h; method in brief: as §1
[4] = test system: DU-145; test: Cytotoxicity against human DU145 cells after 72 hrs by MTT assay; details: DU-145, 72 h
[5] = test system: BXPC-3; test: Cytotoxicity against human BxPC3 cells after 72 hrs by MTT assay; details: BXPC-3, 72 h
[6] = test system: SF-268; test: Cytotoxicity against human SF268 cells after 72 hrs by MTT assay; details: SF-268, 72 h
[7] = test system: KM-20L2; test: Cytotoxicity against human KM20L2 cells after 72 hrs by MTT assay; details: KM-20L2, 72 h
[8] = test system: MCF7; test: Cytotoxicity against human MCF7 cells after 72 hrs by MTT assay; details: MCF7, 72 h
[9] = test system: NCI-H460; test: Cytotoxicity against human NCI-H460 cells after 72 hrs by MTT assay; details: NCI-H460, 72 h

Compound	IC50 [1] [µg/mL]	IC50 [2] [µg/mL]	IC50 [3] [µg/mL]	IC50 [4] [µg/mL]	IC50 [5] [µg/mL]	IC50 [6] [µg/mL]	IC50 [7] [µg/mL]	IC50 [8] [µg/mL]	IC50 [9] [µg/mL]
CC(=O)O[C@H]1[C@H]2O[C@]23[C@@H]2CC[C@@H]4C[C@@H](O)CC[C@]4(C)[C@H]2CC[C@]3(C)[C@H]1c1ccc(=O)oc1 [CINOBUFAGIN]	> 25	0.21 (≈ 0.475 µM)	< 0.01						
CC(=O)O[C@H]1[C@H]2O[C@]23[C@@H]2C[C@H](O)[C@@H]4C[C@@H](O)CC[C@]4(C)[C@H]2CC[C@]3(C)[C@H]1c1ccc(=O)oc1	> 25	0.87 (≈ 1.9 µM)	0.038 (≈ 0.0829 µM)	0.21 (≈ 0.458 µM)	0.46 (≈ 1 µM)	0.32 (≈ 0.698 µM)	0.28 (≈ 0.611 µM)	0.36 (≈ 0.785 µM)	0.74 (≈ 1.61 µM)
C[C@]12CC[C@H]3[C@@H](CC[C@@H]4C[C@@H](O)CC[C@@]43CO)[C@]13O[C@@H]3C[C@@H]2c1ccc(=O)oc1	> 25	1.2 (≈ 3 µM)	0.48 (≈ 1.2 µM)	0.38 (≈ 0.949 µM)	0.63 (≈ 1.57 µM)	0.25 (≈ 0.624 µM)	0.45 (≈ 1.12 µM)	0.33 (≈ 0.824 µM)	0.44 (≈ 1.1 µM)
CC(=O)O[C@H]1C[C@]2(O)[C@@H]3CC[C@@H]4C[C@@H](O)CC[C@]4(C)[C@H]3CC[C@]2(C)[C@H]1c1ccc(=O)oc1 [BUFOTALIN]	> 25	0.19 (≈ 0.427 µM)	< 0.01						
C[C@]12CC[C@H](O)C[C@H]1CC[C@@H]1[C@@H]2CC[C@]2(C)[C@@H](c3ccc(=O)oc3)[C@@H](O)C[C@]12O [DESACETYLBUFOTALIN]	> 25	0.79 (≈ 1.96 µM)	0.025 (≈ 0.0621 µM)						
CC(=O)O[C@H]1[C@H]2O[C@]23[C@@H]2CC[C@]4(O)C[C@@H](O)CC[C@]4(C)[C@H]2CC[C@]3(C)[C@H]1c1ccc(=O)oc1 [CINOBUFOTALIN]	> 25	0.37 (≈ 0.807 µM)	0.047 (≈ 0.102 µM)						
C[C@]12CC[C@H](O)C[C@@]1(O)CC[C@@H]1[C@@H]2CC[C@]2(C)[C@@H](c3ccc(=O)oc3)[C@@H](O)[C@H]3O[C@]132 [DESACETYLCINOBUFOTALIN]	> 25	10 (≈ 24 µM)	4.3 (≈ 10.3 µM)						
C[C@]12CC[C@H](O)C[C@@]1(O)CC[C@@H]1[C@@H]2CC[C@]2(C)[C@@H](c3ccc(=O)oc3)CC[C@]12O [TELOCINOBUFAGIN]	> 25	1.3 (≈ 3.23 µM)	< 0.01						
C[C@]12CC[C@H](OC=O)C[C@H]1CC[C@@H]1[C@@H]2CC[C@]2(C)[C@@H](c3ccc(=O)oc3)C[C@H]3O[C@]132	8.1 (≈ 19.6 µM)	3.4 (≈ 8.24 µM)	1 (≈ 2.42 µM)	0.42 (≈ 1.02 µM)	1.6 (≈ 3.88 µM)	0.38 (≈ 0.921 µM)	0.54 (≈ 1.31 µM)	0.6 (≈ 1.45 µM)	0.53 (≈ 1.28 µM)
C[C@]12CC[C@H](O)C[C@H]1CC[C@@H]1[C@@H]2C[C@@H](O)[C@]2(C)[C@@H](c3ccc(=O)oc3)C[C@H]3O[C@]132	> 25	0.97 (≈ 2.42 µM)	0.045 (≈ 0.112 µM)	0.041 (≈ 0.102 µM)	0.12 (≈ 0.3 µM)	0.046 (≈ 0.115 µM)	0.012 (≈ 0.03 µM)	0.066 (≈ 0.165 µM)	0.017 (≈ 0.0424 µM)
C[C@]12CC[C@H]3[C@@H](CC[C@@H]4C[C@@H](O)CC[C@@]43C=O)[C@@]1(O)CC[C@@H]2c1ccc(=O)oc1	> 25		< 0.01	0.0046 (≈ 0.0115 µM)	0.014 (≈ 0.035 µM)	0.0047 (≈ 0.0117 µM)	0.0082 (≈ 0.0205 µM)	0.0072 (≈ 0.018 µM)	0.018 (≈ 0.0449 µM)
C[C@]12CC[C@H](O)C[C@H]1CC[C@@H]1[C@@H]2CC[C@]2(C)[C@@H](c3ccc(=O)oc3)[C@@H](O)[C@H]3O[C@]132 [DESACETYLCINOBUFAGIN]	> 25	0.44 (≈ 1.1 µM)	1 (≈ 2.5 µM)						
CC(=O)O[C@H]1[C@H]2O[C@]23[C@@H]2CC[C@@H]4C[C@@H](O)CC[C@]4(C)[C@H]2C[C@@H](O)[C@]3(C)[C@H]1c1ccc(=O)oc1	> 25	0.79 (≈ 1.72 µM)	< 0.01						
C[C@]12CC[C@H]3[C@@H](CC[C@@H]4C[C@@H](O)CC[C@@]43CO)[C@]13O[C@@H]3[C@H](O)[C@@H]2c1ccc(=O)oc1	> 25	3.9 (≈ 9.36 µM)	0.49 (≈ 1.18 µM)						
CC(=O)O[C@H]1C[C@]2(O)[C@@H]3CC[C@]4(O)C[C@@H](O)CC[C@]4(C)[C@H]3CC[C@]2(C)[C@H]1c1ccc(=O)oc1	> 25	0.2 (≈ 0.434 µM)	< 0.01	0.024 (≈ 0.0521 µM)	0.11 (≈ 0.239 µM)	0.033 (≈ 0.0717 µM)	0.034 (≈ 0.0738 µM)	0.046 (≈ 0.0999 µM)	0.048 (≈ 0.104 µM)
C[C@]12CC[C@H]3[C@@H](CC[C@@H]4C[C@@H](O)CC[C@@]43C=O)[C@]13OC3[C@H](O)[C@@H]2c1ccc(=O)oc1 (some centres not stated)	> 25	0.65 (≈ 1.57 µM)	3 (≈ 7.24 µM)	> 1	> 1	> 1	> 1	> 1	> 1
C[C@]12CC[C@H](O)C[C@H]1CC[C@@H]1[C@@H]2[C@H](O)C[C@]2(C)[C@@H](c3ccc(=O)oc3)CC[C@]12O [GAMABUFOTALIN]	> 25	0.75 (≈ 1.86 µM)	0.014 (≈ 0.0348 µM)						
C[C@]12CC[C@H](O)C[C@H]1CC[C@@H]1[C@@H]2CC[C@]2(C)[C@@H](c3ccc(=O)oc3)C[C@H]3O[C@]132 [BUFOGENIN]	10 (≈ 26 µM)	1.3 (≈ 3.38 µM)	0.5 (≈ 1.3 µM)						
C[C@]12CC[C@H](O)C[C@H]1CC[C@@H]1[C@@H]2CC[C@]2(C)[C@@H](c3ccc(=O)oc3)CC[C@]12O [BUFALIN]	> 25	0.67 (≈ 1.73 µM)	< 0.01						
C[C@]12[C@H](CC[C@@H]3[C@@H]1CC[C@]1(C)[C@@H](c4ccc(=O)oc4)CC[C@]31O)C[C@@H](O)C[C@H]2O	> 25	0.19 (≈ 0.472 µM)	< 0.01	0.005 (≈ 0.0124 µM)	0.024 (≈ 0.0596 µM)	0.0044 (≈ 0.0109 µM)	0.011 (≈ 0.0273 µM)	0.012 (≈ 0.0298 µM)	0.014 (≈ 0.0348 µM)
